# Experimental data published in ChEMBL document CHEMBL1671845, “Inhibitors of HCV NS5A: From Iminothiazolidinones to Symmetrical Stilbenes” (ACS Med Chem Lett, 2011).
# Tested on: not listed separately
# Assay: Chemical stability of the compound in DMSO assessed as conversion of (2S)-1-(4-(3-(3-fluorophenyl)-1-(furan-2-ylmethyl)-4-hydroxy-5-oxo-2-thioxoimidazolidin- 4-yl)phenylamino)-1-oxopropan-2-ylcarbamate after 18 hrs by HPLC analysis
# Assay type: physicochemical
# Conditions: not given
row,Compound,Stability
1,C[C@H](NC(=O)OCc1ccccc1)C(=O)Nc1ccc(C2S/C(=N\c3cccc(F)c3)N(Cc3ccco3)C2=O)cc1 (stereo partly drawn),Unstable
2,C[C@H](NC(=O)Cc1ccccc1)C(=O)Nc1ccc(C2S/C(=N\c3cccc(F)c3)N(Cc3ccco3)C2=O)cc1 (stereo partly drawn),Unstable

# Tested on: not listed separately
# Assay: Chemical stability of the compound in DMSO assessed as conversion of (2S)-N-(4-(3-(3-Fluorophenyl)-1-(furan-2-ylmethyl)-4-hydroxy-5-oxo-2- thioxoimidazolidin-4-yl)phenyl)-2-(2-phenylacetamido)propanamide by HPLC analysis
# Assay type: physicochemical
# Conditions: not given
row,Compound,Stability
1,C[C@H](NC(=O)OCc1ccccc1)C(=O)Nc1ccc(C2S/C(=N\c3cccc(F)c3)N(Cc3ccco3)C2=O)cc1 (stereo partly drawn),Unstable
2,C[C@H](NC(=O)Cc1ccccc1)C(=O)Nc1ccc(C2S/C(=N\c3cccc(F)c3)N(Cc3ccco3)C2=O)cc1 (stereo partly drawn),Unstable

# Tested on: not listed separately
# Assay: Cytotoxicity against human HuH7 cells
# Assay type: cell-based, Huh-7
# Conditions: not given
row,Compound,CC50
1,C[C@H](NC(=O)OCc1ccccc1)C(=O)Nc1ccc(C2S/C(=N\c3cccc(F)c3)N(Cc3ccco3)C2=O)cc1 (stereo partly drawn),> 100 µM

# Tested on: Hepatitis C virus
# Assay: Antiviral activity against HCV1b infected in human HuH7 cells assessed as inhibition of viral replication after 72 hrs by FRET assay
# Assay type: functional, organism-based, Hepacivirus hominis
# Conditions: genotype 1b, Huh-7, 72 h
# Outline: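 Dual-replicon screen pairing an HCV genotype 1b replicon with a bovine viral diarrhea virus replicon, run in high-throughput mode. Results are reported as EC50.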
row,Compound,EC50
1,C[C@H](NC(=O)OCc1ccccc1)C(=O)Nc1ccc(C2S/C(=N\c3cccc(F)c3)N(Cc3ccco3)C2=O)cc1 (stereo partly drawn),580 nM
2,O=C(Nc1ccc(C2S/C(=N\c3cccc(F)c3)N(Cc3ccco3)C2=O)cc1)OCc1ccccc1 (stereo not drawn),150000 nM
3,O=C(COCc1ccccc1)Nc1ccc(C2S/C(=N\c3cccc(F)c3)N(Cc3ccco3)C2=O)cc1 (stereo not drawn),61000 nM
4,CC(OCc1ccccc1)C(=O)Nc1ccc(C2S/C(=N\c3cccc(F)c3)N(Cc3ccco3)C2=O)cc1 (stereo not drawn),132000 nM
5,O=C(CCc1ccccc1)Nc1ccc(C2S/C(=N\c3cccc(F)c3)N(Cc3ccco3)C2=O)cc1 (stereo not drawn),75000 nM
6,COC(=O)CCCC(=O)Nc1ccc(C2S/C(=N\c3cccc(F)c3)N(Cc3ccco3)C2=O)cc1 (stereo not drawn),150000 nM
7,C[C@@H](NC(=O)OCc1ccccc1)C(=O)Nc1ccc(C2S/C(=N\c3cccc(F)c3)N(Cc3ccco3)C2=O)cc1 (stereo partly drawn),96000 nM
8,O=C(Nc1ccc(C2S/C(=N\c3cccc(F)c3)N(Cc3ccco3)C2=O)cc1)[C@H]1CCCN1C(=O)OCc1ccccc1 (stereo partly drawn),6500 nM
9,O=C(CNC(=O)OCc1ccccc1)Nc1ccc(C2S/C(=N\c3cccc(F)c3)N(Cc3ccco3)C2=O)cc1 (stereo not drawn),5000 nM
10,CC(C)(C)OC[C@H](NC(=O)OCc1ccccc1)C(=O)Nc1ccc(C2S/C(=N\c3cccc(F)c3)N(Cc3ccco3)C2=O)cc1 (stereo partly drawn),> 50000 nM
11,CC[C@@H](C)[C@H](NC(=O)OCc1ccccc1)C(=O)Nc1ccc(C2S/C(=N\c3cccc(F)c3)N(Cc3ccco3)C2=O)cc1 (stereo partly drawn),6000 nM
12,O=C(N[C@@H](CSCc1ccccc1)C(=O)Nc1ccc(C2S/C(=N\c3cccc(F)c3)N(Cc3ccco3)C2=O)cc1)OCc1ccccc1 (stereo partly drawn),> 50000 nM
13,O=C(N[C@@H](Cc1ccccc1)C(=O)Nc1ccc(C2S/C(=N\c3cccc(F)c3)N(Cc3ccco3)C2=O)cc1)OCc1ccccc1 (stereo partly drawn),> 50000 nM
14,O=C(Nc1ccc(C2S/C(=N\c3cccc(F)c3)N(Cc3ccco3)C2=O)cc1)[C@@H]1CCCN1C(=O)c1ccccc1 (stereo partly drawn),7900 nM
15,C[C@H](NC(=O)CCc1ccccc1)C(=O)Nc1ccc(C2S/C(=N\c3cccc(F)c3)N(Cc3ccco3)C2=O)cc1 (stereo partly drawn),3100 nM
16,O=C(Nc1ccc(C2S/C(=N\c3cccc(F)c3)N(Cc3ccco3)C2=O)cc1)[C@@H]1CCCN1C(=O)CCc1ccccc1 (stereo partly drawn),5100 nM
17,C[C@H](NC(=O)OCc1ccccc1)C(=O)Nc1ccc(C2S/C(=N\c3ccc(C(F)(F)F)cc3)N(Cc3ccco3)C2=O)cc1 (stereo partly drawn),2200 nM
18,C[C@H](NC(=O)OCc1ccccc1)C(=O)Nc1ccc(C2S/C(=N\c3ccc(C(F)(F)F)c(F)c3)N(Cc3ccco3)C2=O)cc1 (stereo partly drawn),2500 nM
19,O=C(Nc1ccc(C2S/C(=N\c3ccc(C(F)(F)F)c(F)c3)N(Cc3ccco3)C2=O)cc1)[C@@H]1CCCN1C(=O)OCc1ccccc1 (stereo partly drawn),2200 nM
20,O=C(Nc1ccc(/C=C/c2ccc(NC(=O)[C@H]3CCCN3C(=O)Cc3ccccc3)cc2)cc1)[C@H]1CCCN1C(=O)Cc1ccccc1,> 10000 nM
21,O=C(Nc1ccc(/C=C/c2ccc(NC(=O)[C@H]3CCCN3C(=O)OCc3ccccc3)cc2)cc1)[C@H]1CCCN1C(=O)OCc1ccccc1,> 10000 nM

# Other lines, results leading:
row,EC50,Compound
1,110 nM,O=C(Nc1ccc(C2S/C(=N\c3cccc(F)c3)N(Cc3ccco3)C2=O)cc1)[C@@H]1CCCN1C(=O)OCc1ccccc1 (stereo partly drawn)
2,1900 nM,C[C@H](NC(=O)c1ccccc1)C(=O)Nc1ccc(C2S/C(=N\c3cccc(F)c3)N(Cc3ccco3)C2=O)cc1 (stereo partly drawn)
3,6 nM,C[C@H](NC(=O)Cc1ccccc1)C(=O)Nc1ccc(C2S/C(=N\c3cccc(F)c3)N(Cc3ccco3)C2=O)cc1 (stereo partly drawn)
4,23 nM,O=C(Nc1ccc(C2S/C(=N\c3cccc(F)c3)N(Cc3ccco3)C2=O)cc1)[C@@H]1CCCN1C(=O)Cc1ccccc1 (stereo partly drawn)
5,650 nM,C[C@H](NC(=O)OCc1ccccc1)C(=O)Nc1ccc(C2S/C(=N\c3cccc(F)c3)N(CC3CCCO3)C2=O)cc1 (stereo partly drawn)
6,25 nM,C[C@H](NC(=O)OCc1ccccc1)C(=O)Nc1ccc(C2S/C(=N\c3cccc(F)c3)N(Cc3cnccn3)C2=O)cc1 (stereo partly drawn)
7,38 nM,O=C(Nc1ccc(C2S/C(=N\c3cccc(F)c3)N(Cc3cnccn3)C2=O)cc1)[C@@H]1CCCN1C(=O)OCc1ccccc1 (stereo partly drawn)
8,35 nM,C[C@H](NC(=O)OCc1ccccc1)C(=O)Nc1ccc(C2S/C(=N\c3cccc(F)c3)N(Cc3ccccn3)C2=O)cc1 (stereo partly drawn)
9,2 nM,O=C(Nc1ccc(C2S/C(=N\c3cccc(F)c3)N(Cc3ccccn3)C2=O)cc1)[C@@H]1CCCN1C(=O)OCc1ccccc1 (stereo partly drawn)
10,26 nM,C[C@H](NC(=O)OCc1ccccc1)C(=O)Nc1ccc(C2S/C(=N\c3cccc(F)c3)N(Cc3cccnc3)C2=O)cc1 (stereo partly drawn)
11,550 nM,C[C@H](NC(=O)OCc1ccccc1)C(=O)Nc1ccc(C2S/C(=N\c3cccc(F)c3)N(Cc3ccc(F)c(F)c3F)C2=O)cc1 (stereo partly drawn)
12,600 nM,O=C(Nc1ccc(C2S/C(=N\c3cccc(F)c3)N(Cc3ccc(F)c(F)c3F)C2=O)cc1)[C@@H]1CCCN1C(=O)OCc1ccccc1 (stereo partly drawn)
13,980 nM,O=C(Nc1ccc(C2S/C(=N\c3ccc(C(F)(F)F)cc3)N(Cc3ccco3)C2=O)cc1)[C@@H]1CCCN1C(=O)OCc1ccccc1 (stereo partly drawn)
14,510 nM,C[C@H](NC(=O)OCc1ccccc1)C(=O)Nc1ccc(C2S/C(=N\c3ccc(Cl)cc3)N(Cc3ccco3)C2=O)cc1 (stereo partly drawn)
15,1170 nM,O=C(Nc1ccc(C2S/C(=N\c3ccc(Cl)cc3)N(Cc3ccco3)C2=O)cc1)[C@@H]1CCCN1C(=O)OCc1ccccc1 (stereo partly drawn)
16,1500 nM,CCc1ccc(/N=C2\SC(c3ccc(NC(=O)[C@H](C)NC(=O)OCc4ccccc4)cc3)C(=O)N2Cc2ccco2)cc1 (stereo partly drawn)
17,1800 nM,CCc1ccc(/N=C2\SC(c3ccc(NC(=O)[C@@H]4CCCN4C(=O)OCc4ccccc4)cc3)C(=O)N2Cc2ccco2)cc1 (stereo partly drawn)
18,37 nM,C[C@H](NC(=O)OCc1ccccc1)C(=O)Nc1ccc(C2S/C(=N\c3ccc(C#N)cc3)N(Cc3ccco3)C2=O)cc1 (stereo partly drawn)
19,86 nM,N#Cc1ccc(/N=C2\SC(c3ccc(NC(=O)[C@@H]4CCCN4C(=O)OCc4ccccc4)cc3)C(=O)N2Cc2ccco2)cc1 (stereo partly drawn)
20,10 nM,C[C@H](NC(=O)OCc1ccccc1)C(=O)Nc1ccc(C2S/C(=N\c3cccc4c3OCCO4)N(Cc3ccco3)C2=O)cc1 (stereo partly drawn)
21,9 nM,O=C(Nc1ccc(C2S/C(=N\c3cccc4c3OCCO4)N(Cc3ccco3)C2=O)cc1)[C@@H]1CCCN1C(=O)OCc1ccccc1 (stereo partly drawn)
22,20 nM,C[C@H](NC(=O)OCc1ccccc1)C(=O)Nc1ccc(C2S/C(=N\c3cccc4ncccc34)N(Cc3ccco3)C2=O)cc1 (stereo partly drawn)
23,10 nM,O=C(Nc1ccc(C2S/C(=N\c3cccc4ncccc34)N(Cc3ccco3)C2=O)cc1)[C@@H]1CCCN1C(=O)OCc1ccccc1 (stereo partly drawn)
24,15 nM,C[C@H](NC(=O)OCc1ccccc1)C(=O)Nc1ccc(C2S/C(=N\c3ccc(N4CCOCC4)cc3)N(Cc3ccco3)C2=O)cc1 (stereo partly drawn)
25,20 nM,O=C(Nc1ccc(C2S/C(=N\c3ccc(N4CCOCC4)cc3)N(Cc3ccco3)C2=O)cc1)[C@@H]1CCCN1C(=O)OCc1ccccc1 (stereo partly drawn)
26,0.086 nM,O=C(Nc1ccc(/C=C/c2ccc(NC(=O)[C@@H]3CCCN3C(=O)Cc3ccccc3)cc2)cc1)[C@@H]1CCCN1C(=O)Cc1ccccc1
27,10 nM,O=C(Nc1ccc(/C=C/c2ccc(NC(=O)[C@@H]3CCCN3C(=O)OCc3ccccc3)cc2)cc1)[C@@H]1CCCN1C(=O)OCc1ccccc1
